High-throughput results from PubChem BioAssay.
INS-1E GSIS act – primary screen for activators of insulin secretion dependent on glucose, INS-1E cells, GLuc reporter luminescence; actives 0.61% (n = 370,000); activation, % at 16.6 µM; AID 743287; INS-1E GLuc reporter insulin secretion, 2-3 h;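 active means lowest replicate activation of at least 40%, so every replicate reaches that level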;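 further: 0% = median of neutral control wells and 100% = median of IBMX positive control wells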
HIV Env fusion – blocks HIV Env-driven cell-cell fusion; inhibition, % at 12.3 µM; HeLa-JRFL Env/CEM21 cell fusion, luciferase; actives 1.1% (n = 360,000); AID 651610;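 active means mean replicate inhibition score of at least 50 and every replicate individually at or above 50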;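 further: 0% = plate neutral controls and 100% = maraviroc near 300 nM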
Rtt109 Vps75 – C. albicans Rtt109 histone acetyltransferase inhibition; actives 0.16% (n = 330,000); purified Rtt109/Vps75, ThioGlo CoA-SH fluorescence, 4 h; inhibition, % at 34.9 µM; Q5AAJ8; AID 540336;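 active means inhibition of at least 50% in every replicate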
Target sequence (Q5AAJ8 whole entry, looked up): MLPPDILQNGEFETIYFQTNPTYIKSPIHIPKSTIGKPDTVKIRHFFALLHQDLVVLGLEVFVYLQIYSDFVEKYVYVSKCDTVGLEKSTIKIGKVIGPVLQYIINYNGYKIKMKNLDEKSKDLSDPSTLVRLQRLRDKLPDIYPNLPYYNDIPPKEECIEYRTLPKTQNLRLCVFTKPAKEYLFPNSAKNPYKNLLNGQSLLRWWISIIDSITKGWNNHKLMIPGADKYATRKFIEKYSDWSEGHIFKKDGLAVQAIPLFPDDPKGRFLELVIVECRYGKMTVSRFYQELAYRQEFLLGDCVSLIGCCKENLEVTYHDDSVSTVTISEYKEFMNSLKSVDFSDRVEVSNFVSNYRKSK
dFosB activator – enhances mouse delta FosB homodimer DNA binding; activation, % at 25 µM; actives 0.99% (n = 340,000); purified delta FosB, TAMRA-CDK5 oligo fluorescence polarization; percent of positive-control signal above neutral wells; AID 493131;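 active means mean activation above about 17%, with every replicate also reaching it, limit read from the data, passing the limit was not always enough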
Target sequence (P13346 whole entry, looked up): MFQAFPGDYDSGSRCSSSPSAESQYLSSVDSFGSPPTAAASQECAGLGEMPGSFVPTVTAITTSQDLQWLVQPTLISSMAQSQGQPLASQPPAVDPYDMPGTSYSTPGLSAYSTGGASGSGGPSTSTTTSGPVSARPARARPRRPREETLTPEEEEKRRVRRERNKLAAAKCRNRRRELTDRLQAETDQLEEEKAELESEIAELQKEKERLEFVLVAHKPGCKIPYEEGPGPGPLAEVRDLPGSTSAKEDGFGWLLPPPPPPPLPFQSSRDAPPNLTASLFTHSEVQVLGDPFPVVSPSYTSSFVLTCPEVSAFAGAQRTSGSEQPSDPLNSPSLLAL
miR-122 sensor – inhibitors of miR-122 in Huh7 cells; Huh7 miR-122 Renilla luciferase sensor, 48 h; neutral wells = 0, positive control = 100; activation (reporter increase), % at 12.5 µM; actives 0.3% (n = 340,000);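 active means mean replicate activation score at least 90 and every replicate individually at or above 90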;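 further: higher luciferase means less miR-122 activity so hits act as miR-122 inhibitors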
Cneo AK release – Cryptococcus neoformans lysis via adenylate kinase release; AID 651654; lysis activity, % at 15 µM; C. neoformans lysis, adenylate kinase release luminescence, 4 h; normalised: neutral wells 0, clomiphene wells 100; actives 0.2% (n = 360,000);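 active means mean lysis activity across replicates of at least 80%, whatever share of replicates individually reach that level; inactive means mean lysis activity below 80%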
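Test system: log-phase Cryptococcus neoformans yeast cells. Input: 5 × 10^6 yeast cells/mL. Medium: fresh YPD growth medium. Doses: single dose. Incubation: static 4 h at 37 °C with compound, 1 h detection. Measured by: luminescent adenylate kinase detection reagent. Read-out: signal increase indicating cell lysis. Benchmarks: Clomiphene.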
The depositor's hits bear a star; ? = inconclusive; . = not tested or not shown; [ ] = dose if it differs, or a comment. In the library only some 2.4% were active in any assay of this set; here they are far more common.

SMILES | INS-1E GSIS act | HIV Env fusion | Rtt109 Vps75 | dFosB activator | miR-122 sensor | Cneo AK release
CCn1c2ccccc2c2cc(/C=C(/C#N)C(N)=S)ccc21 | -15.5 | 56.6* | 9.5 | -14.0 | . | .
COC(=O)Cn1c(=NC(=O)c2nc3ccccc3s2)sc2cc(S(N)(=O)=O)ccc21 | 19.3 | -68.2 | 6.1 | ? | -6.3 | .
O=CNc1ccc2c(c1)Cc1cc([N+](=O)[O-])ccc1-2 | -15.2 | 74.9* | 0.6 | 1.7 | -8.8 | -2.4
COc1ccccc1NS(=O)(=O)c1cc(NC(=O)/C=C/c2cccs2)ccc1N1CCOCC1 | . | -76.1 | -6.4 | 4.5 | 257.9* | 13.0
c1nc(N2CCOCC2)c2c3c(sc2n1)CCCC3 | 40.6* | ? | 2.9 | 2.3 | 2.7 | -0.4
CN1CCN(C(=O)C[C@H]2C[C@H]3c4cc(NC(=O)Nc5ccc(F)cc5)ccc4O[C@H]3[C@H](CO)O2)CC1 | -2.3 | . | . | . | -7.1[16.7 µM] | 16.4
O=S(=O)(NCc1cccnc1)c1ccc(Cl)c2ccccc12 | 14.0 | 4.0 | 4.2 | -4.9 | 174.7* | 1.3
CCCNC(=O)C[C@H]1C[C@H]2c3cc(NC(=O)Cc4ccncc4)ccc3O[C@H]2[C@H](CO)O1 | -4.0 | 88.1*[16.7 µM] | . | . | 29.5[16.7 µM] | -0.9
NC(Cc1ccc(F)cc1)c1csc(Nc2ccc(C(F)(F)F)cn2)n1 (configuration not stated) | -28.8 | 71.0* | . | . | -3.7 | -1.4
O=C1N=C(N2CCc3ccccc3C2)S/C1=C\c1cccc(O)c1 | -12.4 | -12.7 | 1.9 | -29.1 | 108.9* | -1.6
COc1ccccc1-c1nnc(SCC(=O)Nc2c(Cl)cccc2Cl)o1 | . | -27.2 | -7.5 | -3.0 | 2.7 | 0.3
Cc1ccc2c(c1)C(c1ccccc1)N(C(=O)c1c(F)cccc1Cl)CC(=O)N2 (configuration not stated) | -5.5 | 59.1* | 4.7 | -11.7 | 16.4 | -2.6
COC(=O)C1=C(C)N(Cc2ccc(F)cc2)C(=S)NC1c1ccc(Cl)cc1 (configuration not stated) | -3.2 | 58.8* | . | . | . | .
COc1ccc2nc(SCC(=O)NN)cc(C)c2c1 | . | -105.7 | -3.5 | 1.4 | 72.6 | 1.9
COc1ccc2c3c(n(C)c2c1)[C@@H](CO)N(CC1CCOCC1)CC31CCN(C(C)=O)CC1 | 27.3 | -3.1[16.7 µM] | . | . | . | .
CCN(C/C=C/c1ccccc1OC)Cc1ccccc1 | 0.2 | 11.7 | -3.2 | 0.8 | 3.8 | -1.6
Clc1ccc(-c2cc(CN3CCOCC3)no2)cc1 | 147.1* | -22.7 | -1.6 | -8.3 | -8.9 | 2.3
O=S(=O)(c1ccc(F)cc1)N1CCCCN2[C@@H](CO)[C@H](c3ccc(-c4ccccc4F)cc3)[C@@H]2C1 | . | . | . | . | -1.9[16.7 µM] | -1.0
C[C@H](CO)N1C[C@H](C)[C@H](CN(C)Cc2ccc(Cl)c(Cl)c2)Oc2c(NS(=O)(=O)c3ccc(Cl)cc3)cccc2C1=O | . | 91.1*[16.7 µM] | . | . | 13.7[16.7 µM] | -5.4
Cc1sc2ncnc(SCC(=O)N3CCN(C(=O)c4ccco4)CC3)c2c1C | -17.9 | . | 2.6 | -0.1 | -5.3 | -0.8
C[C@@H]1CN([C@@H](C)CO)C(=O)Cc2cc(N(C)C)ccc2O[C@H]1CN(C)S(=O)(=O)c1cccs1 | -4.2 | 21.1[16.7 µM] | . | . | 3.1[16.7 µM] | .
Cc1cc(C)nc(/N=C(\N)Nc2ccc(CC(=O)OC(C)C)cc2)n1 | . | 67.6* | -7.3 | -9.6 | -1.8 | 0.4
Cc1cc(C)nc(NC(N)=NCCc2ccccc2)n1 | . | -118.1 | -3.9 | -10.1 | . | -1.4
Cc1ccc(S(=O)(=O)N(C)C[C@H]2Oc3ccc(NC(=O)Nc4cccc5ccccc45)cc3C(=O)N([C@H](C)CO)C[C@@H]2C)cc1 | 27.8 | 65.5*[16.7 µM] | . | . | -8.2[16.7 µM] | .
COCCNc1nc(Oc2ccccc2)c2sccc2n1 | 21.6 | 13.3 | . | . | 0.8 | -1.8
SMILES | INS-1E GSIS act | HIV Env fusion | Rtt109 Vps75 | dFosB activator | miR-122 sensor | Cneo AK release
C[C@H](CO)N1C[C@H](C)[C@H](CN(C)S(=O)(=O)c2ccc(Cl)cc2)Oc2ccc(NC(=O)Nc3ccc4c(c3)OCO4)cc2C1=O | -18.3 | 110.7*[16.7 µM] | . | . | -4.8[16.7 µM] | -2.5
CN(C)CCCN(C(=O)c1ccc([N+](=O)[O-])s1)c1nc2cc3c(cc2s1)OCCO3 | 8.6 | -10.6 | 5.4 | 2.1 | -1.0 | 7.5
CC(=O)Nc1cccc2c1O[C@@H](CN(C)C)[C@H](C)CN(C)C2=O | 16.6 | . | . | . | . | .
Cc1nn2c(nc(N3CCOCC3)c3ccccc32)c1C=C(C#N)C#N | 41.1* | . | 8.9 | 0.4 | -3.3 | 3.4
O=C(Nc1ccccc1F)N1CCCCN2[C@H](C1)[C@H](c1ccc(-c3cccnc3)cc1)[C@@H]2CO | 7.2 | . | . | . | 9.2[16.7 µM] | -1.1
O=C1CN(C(=O)c2c(F)cccc2F)C(c2ccccc2)c2cc(Br)ccc2N1 (configuration not stated) | -6.0 | 46.6 | -5.7 | -18.8 | 25.2 | 2.1
Cc1ccc(C(=O)N2CCN3C(=O)c4ccccc4C23c2ccccc2)cc1 (configuration not stated) | 41.7* | 10.9 | -3.7 | -2.3 | . | .
CC(C)(C)OC(=O)N[C@@H](Cc1ccccc1)c1nnc(S(=O)(=O)Cc2ccccc2)o1 | 169.4* | 47.5 | . | . | . | .
c1ccc(CNc2nc(-c3cccnc3)nc3ccccc23)cc1 | -1.3 | 7.7 | -13.5 | -25.6 | -1.8 | 15.8
CN(C)c1ccc(N=Nc2nc3ccccc3n2C)cc1 | -5.0 | -304.9 | 13.0 | 20.6* | -3.9 | -9.1
CO[C@@H]1CN(C)C(=O)c2cc(NC(=O)C3CC3)ccc2OC[C@@H](C)N(Cc2ccccc2)C[C@@H]1C | 5.5 | . | . | . | 5.0[16.7 µM] | 1.9
N#C/C(=C\c1cn(Cc2ccccc2)c2ccccc12)C(=O)NCc1ccco1 | -0.2 | 15.0 | 1.6 | 7.9 | . | .
COC(=O)C[C@@H]1CC[C@@H]2[C@H](COc3ccc(NC(=O)Nc4ccc(C#N)cc4)cc3C(=O)N2C)O1 | -0.2 | -20.2[16.7 µM] | . | . | -0.8[16.7 µM] | -9.4
N#C[C@@H]1[C@@H](c2ccc(-c3ccccc3F)cc2)[C@@H](CO)N1C(=O)Cc1ccccc1 | 4.8 | -1.3[16.7 µM] | . | . | . | -2.2
CC(=O)Nc1cc(S(=O)(=O)Nc2cccc(C)c2)c(C)cc1C | . | . | 2.5 | -14.9 | 144.4* | 0.4
